Laboratory results published in ChEMBL document CHEMBL5137098, “Discovery of Substituted Di(pyridin-2-yl)-1,2,4-thiadiazol-5-amines as Novel Macrofilaricidal Compounds for the Treatment of Human Filarial Infections” (J Med Chem, 2022).
Converted amounts (≈) assume the structure as drawn.

Experiments:
[1] = Metabolic stability in human liver S9 fraction assessed as compound remaining at 3 uM measured at 60 mins by LC-MS/MS analysis; format: ADME, subcellular; settings: read-out: Stability
[2] = Metabolic stability in rat liver S9 fraction assessed as compound remaining at 3 uM measured at 60 mins by LC-MS/MS analysis; format: ADME, subcellular; settings: read-out: Stability
[3] = Metabolic stability in human liver microsome assessed as compound remaining at 3 uM measured at 30 mins in presence of NADPH by LC-MS/MS analysis; format: ADME; settings: liver microsomes, read-out: Stability
Summary of the method: (§1)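 Liver microsomes at 0.3 mg/mL with 1 mM NADPH in 200 mM phosphate buffer plus 2 mM MgCl2, pH 7.4, at 37 °C. Substrate 3 µM, incubated 30 min, triplicate. Percent remaining measured by LC-MS/MS.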

[4] = Metabolic stability in rat liver microsome assessed as compound remaining at 3 uM measured at 30 mins in presence of NADPH by LC-MS/MS analysis; format: ADME; settings: liver microsomes, read-out: Stability; summary of the method: as §1
[5] = Octanol/water distribution coefficient, logD of the compound at pH 7.4 sonicated for 30 mins followed by 24 hrs shaking; format: physicochemical
Summary of the method: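 Octanol/pH 7.4 0.1 M potassium phosphate partition. Sample at 1000 uM from 10 mM DMSO stock, 10% DMSO final. Sonicated 30 min, then shaken 24 h at 750 rpm at room temperature. Plate centrifuged 3600 rpm for 30 min.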

[6] = Kinetic solubility of compound incubated for 24 hrs; format: physicochemical; settings: for Kinetic_solubility: 24 h
Summary of the method: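 10 mM DMSO stock diluted into buffer to 200 µM final, 2% DMSO, run in duplicate. Buffers were pH 7.4 0.1 M potassium phosphate, pH 2.2, 6.8 and 5. Shaken 24 h at room temperature in a filter plate, then filtered by positive pressure. Single-point calibration against DMSO standards.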

[7] = test system: Onchocerca gutturosa; assay: Anti-filarial activity against Onchocerca gutturosa adult worms assessed as reduction in worm motility measured every 24 hrs for 5 days by olympus inverted microscopic analysis; format: functional, organism-based
Summary of the method: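 Adult worm motility read every 24 h, ending at 120 h. Serial 1-in-4 drug dilutions run to the activity endpoint. EC50 for motility reduction given as geomean, n=2.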

[8] = test system: Onchocerca volvulus; assay: Antiparasitic activity against Onchocerca volvulus L5 assessed as reduction in motility at 1 uM; set-up: scale not given: the % may be the effect or the level left
[9] = Mutagenicity in Escherichia coli WP2 uvrA in absence of liver S9 fraction by AMES test; format: toxicity
[10] = Mutagenicity in Salmonella typhimurium TA1535 in absence of liver S9 fraction by AMES test; format: toxicity; settings: salmonella enterica subsp. enterica serovar typhimurium
[11] = Mutagenicity in Salmonella typhimurium TA98 in presence of liver S9 fraction by AMES test; format: toxicity, subcellular; settings: salmonella enterica subsp. enterica serovar typhimurium
[12] = Mutagenicity in Salmonella typhimurium TA97 in absence of liver S9 fraction by AMES test; format: toxicity; settings: salmonella enterica subsp. enterica serovar typhimurium
[13] = Mutagenicity in Salmonella typhimurium TA98 in absence of liver S9 fraction by AMES test; format: toxicity; settings: salmonella enterica subsp. enterica serovar typhimurium
[14] = Mutagenicity in Salmonella typhimurium TA1535 in presence of liver S9 fraction by AMES test; format: toxicity, subcellular; settings: salmonella enterica subsp. enterica serovar typhimurium
[15] = Mutagenicity in Salmonella typhimurium TA97 in presence of liver S9 fraction by AMES test; format: toxicity, subcellular; settings: salmonella enterica subsp. enterica serovar typhimurium
[16] = Mutagenicity in Escherichia coli WP2 uvrA in presence of liver S9 fraction by AMES test; format: toxicity, subcellular
[17] = Mutagenicity in Salmonella typhimurium TA100 in presence of liver S9 fraction by AMES test; format: toxicity, subcellular; settings: salmonella enterica subsp. enterica serovar typhimurium
[18] = Mutagenicity in Salmonella typhimurium TA100 in absence of liver S9 fraction by AMES test; format: toxicity; settings: salmonella enterica subsp. enterica serovar typhimurium
[19] = test system: P-glycoprotein (human); assay: Efflux ratio of apparent permeability in MDCK-II cells expressing human P-glycoprotein gene at 10 uM measured at 2 hrs by LC-MS/MS analysis; format: ADME, cell-based, Canis lupus familiaris; settings: dog, MDCK-MDR1
[20] = Metabolic stability in mouse liver microsome assessed as compound remaining at 3 uM measured at 30 mins in presence of NADPH by LC-MS/MS analysis; format: ADME; settings: liver microsomes, read-out: Stability; summary of the method: as §1
[21] = test system: Litomosoides sigmodontis; assay: Antiparasitic activity against Litomosoides sigmodontis infected in BALB/c mouse assessed as reduction in worm burden at 10 mg/kg, po qd administered for 7 days; format: functional; set-up: scale not given: the % may be the effect or the level left; settings: time 7 day
[22] = test system: Litomosoides sigmodontis; assay: Antiparasitic activity against Litomosoides sigmodontis infected in BALB/c mouse assessed as reduction in worm burden at 30 mg/kg, sc BID administered for 7 days; format: functional; set-up: scale not given: the % may be the effect or the level left; settings: time 7 day
[23] = test system: Litomosoides sigmodontis; assay: Antiparasitic activity against Litomosoides sigmodontis infected in BALB/c mouse assessed as reduction in worm burden at 30 mg/kg, po BID administered for 6 days; format: functional; set-up: scale not given: the % may be the effect or the level left; settings: time 6 day
[24] = test system: Litomosoides sigmodontis; assay: Antiparasitic activity against Litomosoides sigmodontis infected in BALB/c mouse assessed as reduction in worm burden at 30 mg/kg, po BID administered for 7 days; format: functional; set-up: scale not given: the % may be the effect or the level left; settings: time 7 day
[25] = test system: Litomosoides sigmodontis; assay: Antiparasitic activity against Litomosoides sigmodontis infected in BALB/c mouse assessed as reduction in worm burden at 30 mg/kg, po TID administered for 5 days; format: functional; set-up: scale not given: the % may be the effect or the level left; settings: time 5 day

Row | Compound | remaining at 1 h, 3 µM [1] | remaining at 1 h, 3 µM [2] | other results
1 | COc1ccc(Nc2nc(-c3ccccn3)cs2)nc1 | 59% | 51% | 
2 | CNc1cccnc1Nc1nc(-c2ccc(OC(C)C)cn2)ns1 | 86% | 73% | 
3 | CC(C)Oc1cnc(-c2nsc(Nc3ncccc3C(C)C)n2)cc1C(F)(F)F |  |  | remaining at 0.5 h, 3 µM [3]: 97%; remaining at 0.5 h, 3 µM [4]: 96%
4 | Cc1cccnc1-c1nsc(Nc2ccc(N3CCCC3)cn2)n1 | 86% | 61% | logD at 24.5 h [5]: 2.65; solubility kinetic at 24 h ([6]; read-out: Kinetic_solubility): 2.17 µM (≈ 0.734 µg/mL); EC50 [7]: 40 nM
5 | Cc1cccnc1Nc1nc(-c2cc(C(=O)N(C)C)c(OC(C)C)cn2)ns1 |  |  | remaining at 0.5 h, 3 µM [3]: 91%; remaining at 0.5 h, 3 µM [4]: 90%
6 | Cc1cccnc1Nc1nc(-c2cc(C#N)ccn2)ns1 | 65% | 78% | 
7 | Cc1ccnc(-c2nsc(Nc3ncccc3C(F)(F)F)n2)c1 | 56% | 61% | 
8 | Cc1cccnc1Nc1nc(-c2ccc(OC3CCN(C4CC4)CC3(F)F)cn2)ns1 (stereo not drawn) | 52% | 32% | 
9 | CC(C)c1cccnc1Nc1nc(-c2ccc(OC3CC3)cn2)ns1 | 39% | 78% | Kinetic_solubility [6]: 0.2 µM; Activity [8]: 100%
10 | CC(C)Oc1ccc(-c2nsc(Nc3ncccc3N(C)C)n2)nc1 | 86% | 79% | Activity [9]: Non-Toxic; Activity [10]: Non-Toxic; Activity [11]: Non-Toxic; Activity [12]: Non-Toxic; Activity [13]: Non-Toxic; Activity [14]: Non-Toxic; Activity [15]: Non-Toxic; Activity [16]: Non-Toxic; Activity [17]: Non-Toxic; Activity [18]: Non-Toxic; Activity [8]: 100%
11 | CC(=O)N(C)c1cc(C(F)(F)F)cnc1Nc1nc(-c2ccc(OC(C)C)cn2)ns1 |  |  | efflux ratio at 2 h, 10 µM [19]: 4.1
12 | Cc1cccnc1Nc1nnc(-c2ccc(OC3CCOCC3)cn2)o1 |  |  | remaining at 0.5 h, 3 µM [3]: 83%; remaining at 0.5 h, 3 µM [4]: 39%
13 | c1ccc(Nc2nc(-c3ccccn3)ns2)nc1 | 83% | 83% | 
14 | Cc1cccnc1Nc1nc(-c2ccc(OC3CC3)cn2)ns1 | 76% | 61% | Activity [8]: 100%
15 | Cc1cccnc1N(c1nc(-c2ccc(OC(C)C)cn2)ns1)C(C)C | 79% | 60% | 
16 | Cc1cccnc1Nc1nsc(-c2ccc(OC3CCOCC3)cn2)n1 |  |  | remaining at 0.5 h, 3 µM [3]: 77%; remaining at 0.5 h, 3 µM [4]: 89%
17 | Cc1cccnc1Nc1nnc(-c2ccc(OC3CCOCC3)cn2)s1 |  |  | remaining at 0.5 h, 3 µM [3]: 100%; remaining at 0.5 h, 3 µM [4]: 89%
18 | Cc1cccnc1Nc1nc(-c2cc(C3CCN(C)CC3)ccn2)ns1 | 78% | 81% | 
19 | Cc1cccnc1Nc1nc(-c2ncc(OC(C)C)cn2)ns1 |  |  | remaining at 0.5 h, 3 µM [3]: 96%; remaining at 0.5 h, 3 µM [4]: 90%
20 | CC(C)Oc1ccc(-c2nsc(N(C)c3ncccc3C(C)C)n2)nc1 | 32% | 4% | 
21 | Cc1cccnc1Nc1nc(-c2ccc(C#N)cn2)ns1 | 66% | 73% | 
22 | CC(C)Oc1cnc(-c2nsc(Nc3ncccc3N3CCCC3=O)n2)cc1C(F)(F)F |  |  | efflux ratio at 2 h, 10 µM [19]: 3.9
23 | CC(C)Oc1cc(-c2nsc(Nc3ncccc3N(C)C)n2)ncc1C(F)(F)F | 100% | 8% | 
24 | CC(C)c1cnc(Nc2nc(-c3ncccc3OC3CC3)ns2)cc1C(F)(F)F | 100% | 93% | 
25 | Cc1cccnc1Nc1n[nH]c(-c2ccc(OC3CCOCC3)cn2)n1 |  |  | remaining at 0.5 h, 3 µM [20]: 70%; remaining at 0.5 h, 3 µM [3]: 92%
26 | Cc1cccnc1Nc1nc(-c2ccc(C(=O)N(C)C)cn2)ns1 | 97% | 94% | 

Row | Compound | remaining at 1 h, 3 µM [1] | remaining at 1 h, 3 µM [2] | other results
27 | COc1cccnc1Nc1nc(-c2ccc(OC(C)C)cn2)ns1 | 100% | 100% | 
28 | Cc1cccnc1Nc1nc(-c2ccc(OC(C)C)cn2)ns1 | 100% | 100% | Activity [21]: 58.8%
29 | CC(=O)N(C)c1cccnc1Nc1nc(-c2cc(C(F)(F)F)c(OC(C)C)cn2)ns1 |  |  | efflux ratio at 2 h, 10 µM [19]: 4.5
30 | CC(C)Oc1ccc(-c2nsc(Nc3cc(C(F)(F)F)c(C(C)C)cn3)n2)nc1 | 100% | 100% | 
31 | Cc1cccnc1Nc1nc(-c2ccc(OC3CCOCC3)cn2)ns1 | 84% | 82% | 
32 | Cc1cccnc1Nc1nc(-c2ccc(OC3CC4(C3)CN(C3CC3)C4)cn2)ns1 | 58% | 53% | 
33 | CN1CCC(Oc2ccc(Nc3nc(-c4ccccn4)ns3)nc2)CC1 | 88% | 99% | 
34 | Cc1cccnc1Nc1nc(-c2ccc(OC3CCN(C4CC4)CC3)cn2)ns1 | 83% | 76% | Activity [22]: 85.5%
35 | CC(C)c1ccnc(-c2nsc(Nc3ncccc3C(F)(F)F)n2)c1 | 45% | 27% | 
36 | CC(C)Oc1cnc(-c2nsc(Nc3ncccc3N(C)C(=O)C3CC3)n2)cc1C(F)(F)F |  |  | efflux ratio at 2 h, 10 µM [19]: 2.2
37 | CC(C)c1ccnc(-c2nsc(Nc3cc(C(F)(F)F)ccn3)n2)c1 | 65% | 45% | Activity [23]: 46%
38 | CN(C)c1cccnc1Nc1nc(-c2ccc(OC3CC3)cn2)ns1 | 100% | 91% | Activity [8]: 100%
39 | Cc1cccnc1Nc1nc(-c2cc(C(=O)N(C)C)ccn2)ns1 | 89% | 78% | 
40 | CC(C)Oc1ccc(-c2nsc(Nc3ncccc3C(C)C)n2)nc1 | 99% | 82% | Activity [24]: 58.8%
41 | CC(C)Oc1ccc(-c2nsc(Nc3ncccc3C(N)=O)n2)nc1 |  |  | efflux ratio at 2 h, 10 µM [19]: 4.6
42 | CC(C)Oc1cnc(-c2nsc(Nc3ncccc3N(C)C)n2)cc1C(F)(F)F |  |  | remaining at 0.5 h, 3 µM [3]: 98%; remaining at 0.5 h, 3 µM [4]: 93%
43 | COc1cccnc1Nc1nc(-c2cc(C)ccn2)ns1 | 72% | 70% | 
44 | Cc1cccnc1Nc1nc(-c2cnc(OC(C)C)cn2)ns1 | 81% | 74% | 
45 | CC(=O)N(C)c1cc(C(F)(F)F)cnc1Nc1nc(-c2cc(C(C)C)ccn2)ns1 |  |  | efflux ratio at 2 h, 10 µM [19]: 8.4
46 | CC(=O)N(C)c1cc(C(F)(F)F)cnc1Nc1nc(-c2cc(OC(C)C)ccn2)ns1 |  |  | efflux ratio at 2 h, 10 µM [19]: 15.2; Kinetic_solubility [6]: 0.4 µM
47 | Cc1cccnc1N(C)c1nc(-c2ccc(OC(C)C)cn2)ns1 | 96% | 81% | 
48 | CC(C)Oc1ccc(-c2nsc(Nc3ncccc3C(=O)N(C)C)n2)nc1 |  |  | efflux ratio at 2 h, 10 µM [19]: 11
49 | COc1ccc(Nc2nc(-c3ccccn3)ns2)nc1 |  |  | remaining at 0.5 h, 3 µM [3]: 90%; Activity [25]: 50.1%; remaining at 0.5 h, 3 µM [4]: 78%
50 | Cc1cccnc1Nc1nc(-c2ccc(OC3CCOCC3)cn2)no1 | 98% | 85% | 
51 | Cc1cccnc1Nc1nc(-c2cc(C#N)c(OC(C)C)cn2)ns1 | 100% | 84% | 
